Experiments:
5-HT1A = target: T1, 5-HT1A (Homo sapiens, UniProt P08908); test: 5-HT1A-mediated Gi1 activation, BRET; assay type: cell-based; conditions: for EC50: read-out: Gi BRET EC50, 5-HT1A-mediated Gi1 activation, HEK293-T cells; for maximum drug effect (Emax): 5-HT1A-mediated activation of Gi1, BRET; for selectivity for 5-HT1A > 5-HT2A: Gi BRET at 5-HT1A versus Gq BRET at 5-HT2A; for 5-HT1A efficacy (in words): Gi BRET, compared with serotonin
T1 sequence (P08908 1-422): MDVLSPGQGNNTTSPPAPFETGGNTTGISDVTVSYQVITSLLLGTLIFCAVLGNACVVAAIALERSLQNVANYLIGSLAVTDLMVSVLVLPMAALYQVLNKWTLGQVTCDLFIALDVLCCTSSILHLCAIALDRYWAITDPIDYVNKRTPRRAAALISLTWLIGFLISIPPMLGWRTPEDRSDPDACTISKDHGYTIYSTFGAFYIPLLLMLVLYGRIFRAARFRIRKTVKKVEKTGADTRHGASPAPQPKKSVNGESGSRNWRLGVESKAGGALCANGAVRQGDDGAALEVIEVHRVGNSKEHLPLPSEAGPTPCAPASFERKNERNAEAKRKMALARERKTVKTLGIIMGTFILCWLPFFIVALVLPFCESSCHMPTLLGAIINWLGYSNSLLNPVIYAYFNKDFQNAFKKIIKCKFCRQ

5-HT2A = 5-HT2A (Homo sapiens, UniProt P28223); test: 5-HT2A-mediated Gq activation, BRET; assay type: cell-based; conditions: for decrease in 5-HT2A potency: relative to 5-MeO-DMT
5-HT2A, sequence (P28223 whole entry): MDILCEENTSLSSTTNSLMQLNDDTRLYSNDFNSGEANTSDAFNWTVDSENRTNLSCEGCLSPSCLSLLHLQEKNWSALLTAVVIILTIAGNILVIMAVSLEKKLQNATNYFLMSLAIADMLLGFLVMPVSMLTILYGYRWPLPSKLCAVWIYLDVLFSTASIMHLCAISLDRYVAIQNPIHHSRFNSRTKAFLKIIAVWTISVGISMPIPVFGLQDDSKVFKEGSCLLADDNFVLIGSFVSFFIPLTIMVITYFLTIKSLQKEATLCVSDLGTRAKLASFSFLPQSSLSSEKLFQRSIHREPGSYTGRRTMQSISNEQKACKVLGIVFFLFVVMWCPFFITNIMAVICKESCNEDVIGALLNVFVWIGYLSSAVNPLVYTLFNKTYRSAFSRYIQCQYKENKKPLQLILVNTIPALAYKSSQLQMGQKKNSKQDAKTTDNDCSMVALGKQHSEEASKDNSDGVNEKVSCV

[1] = Mouse brain tissue binding; assay type: in vitro ADME; conditions: for % Compound remaining at 4 h: 37 °C; for fraction unbound at 4 h, 5 µM: mouse, mouse brain tissue
[2] = test system: chronic social defeat stress mice; test: Sucrose preference test after chronic social defeat stress; assay type: in vivo, C57BL/6J mice
How it was run: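 Chronic social defeat was 10 days of 10-min bouts by CD-1 aggressors in male C57BL/6J mice. On day 10, stressed mice were housed singly and habituated to two water bottles, then given a two-bottle choice between water and 1% sucrose. Data were pooled from two independent experiments.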

[3] = test system: other neurotransmitter transporters (OCT1, OCT2, PMAT); test: OCT1, OCT2 and PMAT uptake inhibition; assay type: cell-based
[4] = Human plasma protein binding; assay type: in vitro ADME; conditions: for % Compound remaining at 4 h: 37 °C
[5] = target: serotonin transporter (SERT) (Homo sapiens, UniProt P31645); test: Serotonin transporter uptake inhibition; assay type: cell-based
serotonin transporter (SERT), sequence (P31645 whole entry, species assumed): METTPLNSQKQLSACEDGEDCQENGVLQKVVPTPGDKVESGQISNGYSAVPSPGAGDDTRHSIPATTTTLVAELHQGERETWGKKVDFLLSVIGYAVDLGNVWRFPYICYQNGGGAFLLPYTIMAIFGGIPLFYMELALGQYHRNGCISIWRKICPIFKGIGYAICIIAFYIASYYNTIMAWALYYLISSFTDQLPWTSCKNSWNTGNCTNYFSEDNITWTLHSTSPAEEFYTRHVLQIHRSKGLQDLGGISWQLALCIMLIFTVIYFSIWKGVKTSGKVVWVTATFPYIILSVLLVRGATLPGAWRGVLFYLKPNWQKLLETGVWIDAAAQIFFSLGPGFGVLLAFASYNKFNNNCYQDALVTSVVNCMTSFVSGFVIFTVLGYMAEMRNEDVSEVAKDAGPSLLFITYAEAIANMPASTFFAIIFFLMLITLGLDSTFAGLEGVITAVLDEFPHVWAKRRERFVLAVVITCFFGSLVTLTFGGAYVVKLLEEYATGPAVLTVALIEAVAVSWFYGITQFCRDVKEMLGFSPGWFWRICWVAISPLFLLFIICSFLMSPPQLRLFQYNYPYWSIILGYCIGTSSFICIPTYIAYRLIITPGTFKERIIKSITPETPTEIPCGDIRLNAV

[6] = test system: locomotor activity (measure of 5-HT1A activation); test: Open-field locomotion assay; assay type: in vivo, C57BL/6J mice; conditions: mice, s.c.
How it was run: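 Male C57BL/6J mice aged 10–15 weeks were habituated for 30 min, then pretreated with vehicle or WAY-100635 (1 or 2 mg kg⁻¹ s.c.). Test compound followed 15 min later, s.c. at 0.1–3 or 0.3–10 mg kg⁻¹. Mice were placed immediately in a clear arena lit at about 330 lux. Observers were blinded; total locomotion was recorded automatically over 30 min, n = 7–8 per group.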

[7] = Pharmacokinetics in plasma and brain after s.c. administration; assay type: in vivo, C57BL/6 male mice; conditions: mice; for AUClast / Cmax: 1 mg/kg SC
How it was run: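 Male C57BL/6 mice (27; 3 per time point) received a subcutaneous solution formulation. Retro-orbital blood (~60 μl) was taken under light isoflurane at 0.083–12 h. Plasma and brain levels were measured by LC–MS/MS with non-compartmental analysis: Cmax and Tmax as observed, AUClast by linear trapezoidal rule, Kp calculated. For plasma protein binding, compound was spiked at 5 μM final into mouse plasma and dialysed 4 h at 37 °C.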

[8] = Mouse plasma protein binding; assay type: in vitro ADME; conditions: for % Compound remaining at 4 h: 37 °C; for fraction unbound at 4 h, 5 µM: mouse, mouse plasma
[9] = test system: chronic social defeat stress mice; test: Social interaction; assay type: in vivo, C57BL/6J mice
How it was run: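 Male C57BL/6J mice, 8 weeks old, had 10 consecutive days of 10-min defeat by a new CD-1 aggressor each day, then were housed overnight across a partition; controls were pair-housed and handled daily. Drug or vehicle was given 1 h after the last defeat, with SI testing 24 h later. The interaction ratio was interaction-zone time, target vs no-target; corner time and no-target locomotion were also scored. Pooled from three experiments; two-way ANOVA; resilient (>1) vs susceptible (<1) compared by Fisher's exact test.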

[10] = test system: head-twitch response (measure of 5-HT2A activation); test: Head-twitch response; assay type: in vivo, C57BL/6J mice; conditions: mice
[11] = test system: all other G protein-coupled 5-HT receptors; test: Off-target activity at 5-HT receptors; assay type: cell-based, human; conditions: compared with activity at 5-HT1A
5-HT2A(N343A) = 5-HT2A(N343A) (Homo sapiens, UniProt P28223, N343A); test: 5-HT2A-Gq BRET at mutant receptor N343A; assay type: cell-based; conditions: 5-HT2A N343A versus wild type
5-HT2A(N343A), sequence (P28223 whole entry N343A): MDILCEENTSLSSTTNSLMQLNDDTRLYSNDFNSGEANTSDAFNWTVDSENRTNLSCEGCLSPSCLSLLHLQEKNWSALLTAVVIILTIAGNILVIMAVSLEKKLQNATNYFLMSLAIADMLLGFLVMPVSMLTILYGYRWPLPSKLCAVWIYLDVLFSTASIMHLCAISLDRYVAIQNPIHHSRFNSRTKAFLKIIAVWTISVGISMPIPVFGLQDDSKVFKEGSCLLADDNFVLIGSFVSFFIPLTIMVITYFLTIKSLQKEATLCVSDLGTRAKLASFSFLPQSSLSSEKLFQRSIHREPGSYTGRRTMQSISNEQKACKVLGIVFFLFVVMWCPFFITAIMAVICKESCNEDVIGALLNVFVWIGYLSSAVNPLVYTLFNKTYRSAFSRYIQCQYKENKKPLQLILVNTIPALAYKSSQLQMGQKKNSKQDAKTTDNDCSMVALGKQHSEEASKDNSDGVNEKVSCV

5-HT1A(A365N) = test: 5-HT1A-Gi BRET at mutant receptor A365N; assay type: cell-based, human; conditions: 5-HT1A A365N versus wild type
5-HT2A(V366N) = 5-HT2A(V366N) (Homo sapiens, UniProt P28223, V366N); conditions: 5-HT2A V366N versus wild type
5-HT2A(V366N), sequence (P28223 whole entry V366N): as the sequence (P28223 whole entry N343A) above, with A343N, V366N counted along it

In the case of `COc1ccc2[nH]cc(CCN3CC=CC3)c2c1F` [4-F,5-MeO-3-PyrrolineT], the EC50 (5-HT1A) is reported as 0.00022 µM.

With `COc1ccc2[nH]cc(CCN(C)C)c2c1F` [4-F,5-MeO-DMT] the “decrease in 5-HT2A potency” value (5-HT2A) was 3 fold and the “increase in potency at 5-HT1A” value (5-HT1A; relative to 5-MeO-DMT) was 14 fold.

In the case of `COc1ccc2[nH]cc(CCN3CCCC3)c2c1F` [4-F,5-MeO-PyrT, 4-fluoro, 5-methoxypyrrolidinyl-tryptamine], the “% Bound Mean” value [1] is reported as 82.5%, the “% Recovery” value [1] is reported as 88% and the “% Unbound” value [1] is reported as 17.5%. For the same compound, the brain tissue binding [1] was 82.5%, the fu [1] was 0.175 and the “% Compound remaining at 4 h” value [1] was 96%. For the same compound, the “% Bound R1” value ([1]; replicate 1, 4 h at 37 °C) was 84.3%, the “sucrose preference in stressed mice relative to vehicle-treated animals” value ([2]; 1 mg kg^-1 s.c., 1% sucrose two-bottle choice) was “significantly increased sucrose preference” and the “activity at other neurotransmitter transporters (in words)” value [3] was “substantially reduced activity”. For the same compound, the “% Bound Mean” value ([4]; Human Plasma) was 26.01%, the “% Recovery” value ([4]; Human Plasma) was 81.8% and the “% Unbound” value ([4]; Human Plasma) was 73.99%. For the same compound, the fu ([4]; Human Plasma) was 0.740, the “% Compound remaining at 4 h” value ([4]; Human Plasma) was 97.9% and the “% Bound R1” value ([4]; Human Plasma, replicate 1, 4 h at 37 °C) was 22.19%. For the same compound, the “activity at the serotonin transporter (in words)” value [5] was “substantially reduced activity”, the “locomotor activity in the open-field test (in words)” value [6] was “dose-dependent locomotor suppression” and the “lowest dose that produced suppression of locomotion” value [6] was 0.03 mg/kg. For the same compound, the EC50 (5-HT2A; read-out: Gq BRET EC50, 5-HT2A-mediated Gq activation) was 0.3 µM, the “maximum drug effect (Emax)” value (5-HT1A) was 102.8 % of 5-HT and the “selectivity for 5-HT1A > 5-HT2A” value (5-HT1A) was “greater than 800 fold”. The EC50 (5-HT1A) was 0.00037 µM, the AUClast ([7]; Brain) was 128.34 ng·h/mL and the Cmax ([7]; Brain) was 143.35 ng/mL. For the same compound, the AUClast ([7]; Plasma) was 26.40 ng·h/mL, the Cmax ([7]; Plasma) was 44.02 ng/mL and the “time within which compound was largely cleared” value ([7]; 1 mg kg^-1 s.c.) was at most 2 h. For the same compound, the total brain-to-plasma ratio ([7]; 1 mg kg^-1 s.c.) was 3.3, the unbound brain-to-plasma ratio ([7]; 1 mg kg^-1 s.c.) was 0.91 and the “time of peak brain penetration” value ([7]; 1 mg kg^-1 s.c., following drug administration) was 30 min. The “estimated free drug concentration in the brain at Tmax” value ([7]; s.c. dose of 1 mg kg^-1, at 82.5% brain tissue binding) was “about 100 nM”, the “% Bound Mean” value ([8]; Mouse Plasma) was 37.36% and the “% Recovery” value ([8]; Mouse Plasma) was 84.7%. For the same compound, the “% Unbound” value ([8]; Mouse Plasma) was 62.64%, the fu ([8]; Mouse Plasma) was 0.626 and the “% Compound remaining at 4 h” value ([8]; Mouse Plasma) was 105.6%. The “% Bound R1” value ([8]; Mouse Plasma, replicate 1, 4 h at 37 °C) was 32.04%, the “social avoidance phenotype (decreased interaction ratio) in stress-exposed mice” value ([9]; 1 mg kg^-1 s.c. 1 h after last defeat, SI test 24 h later) was “rescued” and the “interaction ratio in control mice, drug versus vehicle” value ([9]; 1 mg kg^-1 s.c., non-stressed mice) was “did not show any distinguishable differences in IR”. The “increased time in the corners of the arena in defeated mice” value ([9]; drug-treated stressed mice) was “no longer observed”, the “number of resilient mice (SI ratio > 1)” value ([9]; drug-treated versus vehicle-treated stressed mice) was “increased the number of resilient mice” and the “HTR (in words)” value ([10]; doses up to 3 mg kg^-1, in the presence or absence of WAY-100635) was “did not produce notable HTR”. The “activity at other 5-HT receptors (in words)” value [11] was “substantially reduced activity”.

With `CN(C)CCc1c[nH]c2ccc(O)c(F)c12` [4-F,5-OH-DMT] the “decrease in potency by N343A mutation” value (5-HT2A(N343A)) was about 19 fold.

In the case of `COc1ccc2[nH]cc(CCN3CC=CC3)c2c1` [5-MeO-3-PyrrolineT], the EC50 (5-HT1A) is reported as 0.0003 µM and the “further increase in potency at 5-HT1A” value (5-HT1A; relative to 5-MeO-PyrT) is reported as “around eightfold”.

With `CCN(CC)CCc1c[nH]c2ccc(OC)cc12` [5-MeO-DET] the “5-HT1A efficacy (in words)” value (5-HT1A) was “full efficacy” and the EC50 (5-HT1A) was 0.0371 µM.

In the case of `CCN(C)CCc1c[nH]c2ccc(OC)cc12` [5-MeO-MET], the “locomotor activity in the open-field test (in words)” value [6] is reported as “dose-dependent locomotor suppression”, the “5-HT1A efficacy (in words)” value (5-HT1A) is reported as “full efficacy” and the EC50 (5-HT1A) is reported as 0.0259 µM. The “HTR (in words)” value ([10]; following co-administration of the 5-HT1A-selective antagonist WAY-100635) was “strong dose-dependent activity”.

For `COc1ccc2[nH]cc(CCN3CCCCC3)c2c1` [5-MeO-PipT, 5-methoxypiperidinyl-tryptamine], the EC50 (5-HT1A) was 0.0885 µM and the “loss of potency at 5-HT1A” value (5-HT1A; relative to 5-MeO-PyrT) was about 42 fold.

In the case of `COc1ccc2[nH]cc(CCN3CCCC3)c2c1` [5-MeO-PyrT, 5-methoxy-N,N-pyrrolidinyl-tryptamine], the “decrease in 5-HT2A potency” value (5-HT2A) is reported as “about 3 fold”, the “selectivity for 5-HT1A > 5-HT2A” value (5-HT1A) is reported as over 38 fold and the “increase in 5-HT1A > 5-HT2A selectivity” value (5-HT1A; cyclization of the amine moiety alone, relative to 5-MeO-DMT) is reported as “approximately 38 fold”. The EC50 (5-HT1A) was 0.0021 µM and the “increase in potency at 5-HT1A” value (5-HT1A; relative to 5-MeO-DMT) was “about 12 fold”.

For `CN(C)CCc1c[nH]c2ccc(O)cc12` [5-OH-DMT, bufotenine], the “decrease in potency by A365N mutation” value (5-HT1A(A365N)) was “about 18 fold”.

With `NC(=O)N1c2ccccc2C=Cc2ccccc21` [Carbamazepine, reference compound] the “% Compound remaining at 4 h” value [1] was 96%, the fraction unbound at 4 h, 5 µM ([1]; pH 7.4, % Unbound) was 0.118 and the fraction unbound at 4 h, 5 µM ([1]; pH 7.4, fu) was 0.118.

With `CN(C)CCc1c[nH]c2ccccc12` [DMT, N,N-dimethyltryptamine, reference compound] the “effect of N343A mutation on potency (in words)” value (5-HT2A(N343A)) was “minor effects”.

With `CCN(CC)C(=O)[C@@H]1C=C2c3cccc4[nH]cc(c34)C[C@H]2N(C)C1` [LSD, lysergic acid diethylamide] the “effect of V366N mutation on signalling efficacy at 5-HT2A (in words)” value (5-HT2A(V366N)) was “increase in signalling efficacy”.

With `COc1ccccc1N1CCN(CCN(C(=O)C2CCCCC2)c2ccccn2)CC1` [WAY-100635, reference compound] the “increase of sucrose preference in stressed mice, treatment alone” value ([2]; stressed mice) was “not significant”.

In the case of `CC(=O)CC(c1ccccc1)c1c(O)c2ccccc2oc1=O` (stereo not shown) [Warfarin, reference compound], the “% Compound remaining at 4 h” value ([4]; Human Plasma) is reported as 108.8%, the fraction unbound at 4 h, 5 µM ([4]; human, human plasma, pH 7.4, % Bound R2, Human Plasma, replicate 2, 4 h at 37 °C) is reported as 0.015 and the “% Compound remaining at 4 h” value ([8]; Mouse Plasma) is reported as 103.3%. For the same compound, the fraction unbound at 4 h, 5 µM ([8]; pH 7.4, % Bound R2, Mouse Plasma, replicate 2, 4 h at 37 °C) was 0.067, the fraction unbound at 4 h, 5 µM ([8]; pH 7.4, % Unbound) was 0.064 and the fraction unbound at 4 h, 5 µM ([8]; pH 7.4, fu) was 0.064.

For `O=C1CCc2ccc(OCCCCN3CCN(c4cccc(Cl)c4Cl)CC3)cc2N1` [aripiprazole, reference compound], the “maximum drug effect (Emax)” value (5-HT1A) was 77.1 % of 5-HT.

With `O=C1CC2(CCCC2)CC(=O)N1CCCCN1CCN(c2ncccn2)CC1` [buspirone, reference compound] the “maximum drug effect (Emax)” value (5-HT1A) was 93.4 % of 5-HT.

With `N#Cc1ccc2[nH]cc(CCCCN3CCN(c4ccc5oc(C(N)=O)cc5c4)CC3)c2c1` [vilazodone, reference compound] the “lowest concentration showing activity” value (5-HT1A; 5-HT1A Gi BRET, suspected slow binding kinetics) was 30 pM and the “maximum drug effect (Emax)” value (5-HT1A) was 97.4 % of 5-HT.
